Shown are actives, neighbours in structure and some others; about 4.6% of the full set was active somewhere.
TAAR1 antag: human TAAR1 antagonists, primary screen, Fluo-8 calcium fluorescence, CHO RD-HGA16 cells | Trace amine-associated receptor 1 (Homo sapiens), Q96RJ0 | AID 624466, 2012 | antagonist | inhibition, % at 3 µM | 1.5% of 360,000 active;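 active = inhibition above a per-plate cutoff, the mean inhibition of test compounds on that plate plus 3 SD, cut at about 49% in these data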;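 also: 0% = DMSO plus EC80 beta-PEA response and 100% = DMSO alone without agonist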
Target sequence (Q96RJ0 whole entry, looked up): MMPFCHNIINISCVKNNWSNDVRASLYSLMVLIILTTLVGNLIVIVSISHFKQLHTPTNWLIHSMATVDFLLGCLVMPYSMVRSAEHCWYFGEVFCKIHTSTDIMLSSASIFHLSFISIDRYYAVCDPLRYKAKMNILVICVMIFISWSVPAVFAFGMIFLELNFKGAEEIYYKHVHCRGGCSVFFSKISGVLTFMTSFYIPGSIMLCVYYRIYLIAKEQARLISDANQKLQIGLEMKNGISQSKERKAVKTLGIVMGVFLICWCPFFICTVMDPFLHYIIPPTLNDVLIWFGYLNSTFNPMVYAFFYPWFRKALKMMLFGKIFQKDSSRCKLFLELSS
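Assay system: CHO-derived RD-HGA16 cells stably expressing human TAAR1 plus Gα16. Timing: 140 s kinetic read after compound, 140 s after agonist. Technique: kinetic Fluo-8 calcium fluorescence measurement. Measure: % inhibition of agonist calcium response.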
GPR7 antagonist: GPR7 receptor antagonists, primary screen, cell-based, fluorescence, single concentration | GPR7-expressing cells, fluorescence antagonist assay | 1.1% of 290,000 active | Neuropeptides B/W receptor type 1 (Homo sapiens), P48145 | inhibition, % at 4.4 µM | AID 1861, 2009; in the data active = inhibition above about 16%, passing the limit was not always enough;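 also: cells stimulated with the agonist NPW; 0% = agonist with vehicle and 100% = vehicle without agonist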
OX1R antag-1: antagonists of human orexin 1 receptor (OX1R); Orexin/Hypocretin receptor type 1 (Homo sapiens), O43613; OX1R-expressing cells, FRET antagonist read-out; inhibition, % at 6.6 µM; 1.8% of 330,000 active; AID 485270, 2010; in the data active = inhibition mostly above about 38%, no sharp cut-off; inactive = mostly below about 40%;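 also: 0% = agonist challenge alone and 100% = reference antagonist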
OX1R antag-2: OX1R (HCRTR1) antagonists, primary screen, fluorescence, CHO/OX1R cells, Fluo-8 calcium, orexin A; Orexin/Hypocretin receptor type 1 (Homo sapiens), O43613; inhibition, % at 5 µM; Fluo-8 calcium fluorescence; 0.43% of 330,000 active;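 active = inhibition above its plate's threshold, mean inhibition of all tested compounds on the plate plus 3 SD, cut at about 37% in these data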;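 also: 0% = orexin A challenge wells and 100% = SB-334867-A antagonist wells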
TAAR1 agonist: human TAAR1 agonists, primary screen, Fluo-8 calcium fluorescence, CHO RD-HGA16 cells; Trace amine-associated receptor 1 (Homo sapiens), Q96RJ0; vehicle wells 0%, saturating PEA agonist 100%; activation, % at 3 µM; 0.99% of 360,000 active;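 active = activation above the mean activation of all test compounds in the run plus 3 SD, cut at about 38% in these data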
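Signal – calcium-sensitive Fluo-8 signal, excitation 470-495, emission 515-575 nm · System – RD-HGA16 (CHO) cells co-expressing Gα16 and hTAAR1 · Incubation – 17-24 h seeding, 75 min 37 °C dye, 30 min RT · Compound dosing – 3 µM single concentration · Repeats – no replicates (n 1)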
CHO parental Ca: ATP-evoked calcium signal inhibitors, parental CHO, primary screen, counter-screen for OX1R antagonist project, cell-based, fluorescence, Fluo-8 calcium dye. parental CHO-K1, ATP-induced calcium, Fluo-8 fluorescence. inhibition, % at 5.6 µM. 0.63% of 330,000 active;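 active = inhibition above that plate's mean sample inhibition plus 3 SD, cut at about 26% in these data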;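 also: 0% = ATP-challenged DMSO wells and 100% = DMSO wells without ATP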
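Test system: untransfected parental CHO cell line. Compound: one dose, 5.6 µM nominal. Detection: intracellular calcium via Fluo-8 no-wash fluorescent dye. Measure: % inhibition. Benchmarks: ATP-challenged DMSO wells low, unchallenged DMSO wells high.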
nonsel antag count: nonselective antagonists in TAAR1 counter-screen cells, counter-screen for hTAAR1 antagonist project, cell-based, fluorescence, calcium; 77% of 2,400 active; AID 651780, 2012; counterscreen cell line, antagonist mode; shares compounds with TAAR1 antag; inhibition, % at 3 µM; in the data active = inhibition above about 22%;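 also: CHO-Ga16 host cells stimulated with ATP at an EC80 level; 0% = agonist EC80 plus vehicle and 100% = vehicle without agonist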
TAAR1 antag conf: human TAAR1 antagonists, retest of hits, confirmation, cell-based, fluorescence. shares compounds with TAAR1 antag. inhibition, % at 3 µM. TAAR1-expressing cells, fluorescence antagonist read-out. AID 651785, 2012. 40% of 2,400 active; in the data active = inhibition above about 49%;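 also: CHO-Ga16 host cells challenged with agonist PEA near its EC80; 0% = agonist at EC80 plus vehicle and 100% = vehicle with no agonist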
Ga16 nonsel ag: calcium activation in Ga16-expressing cells, counter-screen for TAAR1 antagonist project, cell-based, fluorescence | shares compounds with TAAR1 antag | agonist counterscreen | activation, % at 3 µM | 18% of 2,400 active; in the data active = activation above about 12%;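 also: 0% = vehicle wells and 100% = saturating stimulus response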
TAAR1 ag counter: TAAR1 activation by candidate antagonists – cell-based, fluorescence, counter-screen for TAAR1 antagonist project; shares compounds with TAAR1 antag; hTAAR1 cell line, agonist mode; activation, % at 3 µM; 2% of 2,400 active; AID 651955, 2012; in the data active = activation above about 37%;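 also: CHO cells stably expressing TAAR1 with calcium dye readout; 0% = DMSO vehicle and 100% = full agonist response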
Numbers without * were called inactive; · = no result given.

SMILES	TAAR1 antag	GPR7 antagonist	OX1R antag-1	OX1R antag-2	TAAR1 agonist	CHO parental Ca	nonsel antag count	TAAR1 antag conf	Ga16 nonsel ag	TAAR1 ag counter
Cc1ccc2nc(-c3ccc(-c4cccc(Cl)c4)cc3)c(NCc3ccccc3)n2c1	64*	·	48	-38	7	-17	32*	28	0	1
CCN(CC)S(=O)(=O)c1ccc(OC)c(NC(=O)C(C)Oc2ccc3c(C)cc(=O)oc3c2)c1 (centres undefined)	103*	-1	28	-11	1	-14	8	-8	9	13
COC(=O)c1cccc(C#CC(NP(=O)(c2ccccc2)c2ccccc2)c2ccccc2)c1 (centres undefined)	72*	·	19	-28	16	-14	28*	36	2	2
CSc1nc(C)c2c(n1)N(c1ccc(F)cc1)CC2	-10	3	8	-6	5	2	·	·	·	·
O=C(NNC(=O)c1ccccc1[N+](=O)[O-])c1cnccn1	-4	-10	8	-5	5	-6	·	·	·	·
COc1ccccc1NC(=O)COC(=O)CN1C(=O)C(=O)c2ccccc21	-2	9	34	21	1	-7	·	·	·	·
O=C(O)C1C2C=CC(C2)C1C(=O)Nc1ccc(Cl)c(Cl)c1 (centres undefined)	-12	-9	6	5	2	4	·	·	·	·
COCCn1c(-c2ccc(OC)cc2)nc2ccccc21	6	-12	32	-32	1	-14	·	·	·	·
O=C(Cc1cccs1)Nc1nc(-c2ccc(F)c(F)c2)cs1	72*	-6	14	-14	7	-5	39*	55*	6	3
O=C1OCCC1=CN1CCCCC1	1	·	·	·	4	·	·	·	·	·
C=CCC[C@@H](Cc1ccc(F)cc1)C(=O)OC[C@@H](Cc1c[nH]c2ccccc12)NC(=O)[C@@H](CC=C)CC(=O)N[C@H](CO)Cc1ccccc1	1	·	5	-9	3	-13	·	·	·	·
COc1ccc(CCN2C(=O)c3cccc4c(C(=O)N5CCCCC5)ccc(c34)C2=O)cc1OC	61*	-3	14	-23	21	-19	36*	61*	12*	13
COc1ccc(CN(CC2CCCO2)C(=O)c2cc3ccccc3oc2=O)cc1 (centres undefined)	-1	-6	11	-34	6	-20	·	·	·	·
CC(C(=O)Nc1nc(-c2ccc(F)c(F)c2)cs1)N1C(=O)C2CC=CCC2C1=O (centres undefined)	78*	·	16	13	19	1	45*	60*	11	9
C=CCC[C@@H](Cc1ccc(F)cc1)C(=O)OC[C@H](C)NC(=O)[C@H](CC=C)CC(=O)N(CCO)Cc1ccccc1	71*	·	14	31	15	-8	27*	40	5	2
CCCCCc1c(-c2ccccc2F)ncn1CCc1ccccc1OC	60*	·	·	·	18	·	39*	59*	21*	48*

Screens (PubChem BioAssay)
